# Assay outcomes from PubChem BioAssay.
# Compounds with a hit are over-represented: about 2% of the library has one in this group of screens.
# ZTA DNA inh: counter-screen for EBNA-1 inhibitors: inhibitors of Epstein-Barr virus ZTA | AID 2234 | ZTA-DNA binding, fluorescence polarization | hit rate 0.15% among 320,000 | P03206 | inhibition, % at 11 µM; in the data active = inhibition above about 33%
# Target sequence (P03206 whole entry, looked up): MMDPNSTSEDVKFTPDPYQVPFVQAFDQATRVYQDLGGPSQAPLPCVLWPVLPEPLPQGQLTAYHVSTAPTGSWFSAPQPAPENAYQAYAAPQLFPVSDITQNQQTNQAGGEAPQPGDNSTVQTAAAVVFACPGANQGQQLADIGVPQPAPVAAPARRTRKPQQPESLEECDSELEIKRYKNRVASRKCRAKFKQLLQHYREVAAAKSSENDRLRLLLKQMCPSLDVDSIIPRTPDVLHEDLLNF
# GPR7 antag: blocks human GPR7 receptor signaling; P48145; GPR7-expressing cells, fluorescence antagonist assay; inhibition, % at 4.4 µM; hit rate 1.1% among 290,000; in the data active = inhibition above about 16%, passing the limit was not always enough;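 note: cells stimulated with the agonist NPW; 0% = agonist with vehicle and 100% = vehicle without agonist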
# Target sequence (P48145 whole entry, looked up): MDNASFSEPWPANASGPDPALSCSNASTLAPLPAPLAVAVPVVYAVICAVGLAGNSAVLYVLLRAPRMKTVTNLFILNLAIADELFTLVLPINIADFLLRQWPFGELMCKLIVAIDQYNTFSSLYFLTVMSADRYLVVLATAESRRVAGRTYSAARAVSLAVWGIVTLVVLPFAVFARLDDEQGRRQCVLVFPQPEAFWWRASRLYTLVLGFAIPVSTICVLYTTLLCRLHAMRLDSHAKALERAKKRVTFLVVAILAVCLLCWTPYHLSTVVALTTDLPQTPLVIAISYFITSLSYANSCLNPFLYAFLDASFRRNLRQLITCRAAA
# DNA FID counter: counter-screen for HCV NS3 helicase inhibitors: DNA intercalator displacement; DNA fluorescent intercalator displacement, fluorescence; inhibition, % at 7.9 µM; hit rate 0.17% among 290,000; AID 1845; in the data active = inhibition above about 37%;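 note: 0% = vehicle and 100% = reference compound; higher means more ethidium bromide displaced from hairpin DNA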
# EBNA-1 inhibitor: blocks EBNA-1 binding to DNA | EBNA-1 DNA binding, fluorescence polarization | inhibition, % at 14.8 µM | hit rate 0.34% among 300,000 | AID 1950; in the data active = inhibition above about 28%
# NS3 helicase inh: HCV NS3 helicase inhibition. AID 1800. NS3 helicase DNA unwinding, Cy5 molecular beacon fluorescence. hit rate 0.56% among 290,000. inhibition, % at 10.9 µM;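 active = inhibition above the mean of all tested compounds plus 3 SD, set per campaign, cut at about 35% in these data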;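 note: 0% = DMSO wells and 100% = thioflavine S control wells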
#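 Assay system – hepatitis C virus NS3 helicase domain fragment enzyme · Buffer or medium – MOPS pH 6.5, MgCl2, DTT, Tween20, BSA · Reagent – Cy5/quencher beacon DNA duplex and ATP to start · Compound – single 10.9 µM dose · Timing – 1 h at 25 °C · Technique – Cy5 beacon fluorescence read at start and 1 h · Measure – % inhibition of unwinding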
# Active calls of the source: *; nt = not tested or not shown.
SMILES,ZTA DNA inh,GPR7 antag,DNA FID counter,EBNA-1 inhibitor,NS3 helicase inh
COc1ccc(Nc2nc(N3CCN(C)CC3)nc3ccccc23)c(OC)c1,-9.7,-12.3,46.4*,-7.7,17.0
CCN1CCN(c2cc(C)c3cc(NC(=O)c4cncc(Br)c4)ccc3n2)CC1,-11.5,12.6,37.8*,-3.8,-66.6
O=S1(=O)[C@H]2C[C@@H]3C=C[C@@]2(CN1Cc1ccc(F)cc1)O3,-8.0,-3.0,-6.7,4.5,8.9
CCCCN(C)CCNC(=S)Nc1ccc2nc(N3CCN(CC)CC3)cc(C)c2c1,-4.6,-6.8,45.9*,-1.0,-6.6
COc1ccc(S(=O)(=O)N2CCCC(C(=O)NCc3cccnc3)C2)cc1OC (stereo unspecified),-16.2,nt,nt,-10.1,nt
O=C(/C(=C/c1ccc(Cl)cc1)c1nc2ccccc2[nH]1)c1cccs1,11.5,24.9*,-6.8,2.3,-11.0
Cc1nn(CC(=O)NCC(C)c2ccccc2)c(=O)c2cc(-c3ccccc3)nn12 (stereo unspecified),14.5,-6.0,-41.7,-1.1,-0.8
O=C(Cc1ccc(S(=O)(=O)N2CCOCC2)s1)N1CCN(S(=O)(=O)c2ccc(Cl)cc2)CC1,-13.8,nt,nt,nt,nt
c1ccc(Cc2ccc(OCCCNC3CCCC3)cc2)cc1,1.8,15.0,23.4,17.9,-44.0
Cc1sc(NC(=O)c2ccco2)c(C(c2cccnc2)N2CCC(C)CC2)c1C (stereo unspecified),-3.2,20.2*,-13.7,-11.5,-0.9
Cc1cc(OCC(=O)Nc2ccc(N3CCCC3)cc2)cc(C)c1Cl,-7.2,-1.5,5.5,-4.0,-19.5
O=C(Cc1ccccc1[N+](=O)[O-])Nc1ccc(S(=O)(=O)N2CCCC2)cc1,-2.9,-10.0,-2.0,-2.1,6.5
COc1ccccc1C(=O)Nc1ccc(OCC(=O)N2CC(C)OC(C)C2)cc1 (stereo unspecified),-17.3,nt,nt,nt,nt
COc1ccc(-c2csc(NC(=O)c3ccccc3NS(=O)(=O)c3ccc(C)cc3)n2)cc1,1.0,27.2*,-25.3,-0.2,22.0
COc1ccc(S(=O)(=O)N2CCOCC2)cc1NC(=O)CN1C(=O)NC(C)(C2CC2)C1=O (stereo unspecified),-10.8,nt,nt,nt,nt
CN(C)S(=O)(=O)c1cccc(NC(=O)COC(=O)/C=C/c2ccco2)c1,-8.0,-3.7,-8.0,-0.9,6.4
CC(C)(C)CC(C)(C)NC(=S)NC1CCN(Cc2ccccc2)CC1,-5.3,27.5*,10.4,16.2,-33.3
O=C(OC1CCCCC1)c1ccc2c(c1)C1C=CCC1C(C(=O)O)N2 (stereo unspecified),nt,-11.6,-16.7,nt,40.1*
O=C(CSc1nnc(-c2ccc(OC(F)F)cc2)o1)NCc1cccs1,77.8*,-6.2,-7.7,146.9*,8.6
O=C(Nc1ccccc1C(F)(F)F)C1CCN(C(=O)Cc2ccccc2)CC1,-3.3,-13.6,-23.2,1.5,-4.9
CCC/C(O)=C1\C(=O)CC(C)(C)CC1=Nc1ccc(OC)cc1OC,-15.4,16.2*,-10.1,-2.0,-0.5
NNC(=O)Cn1nc(Cc2ccccc2)n(N)c1=O,1.8,nt,nt,nt,nt
CCCCN(CC)S(=O)(=O)c1ccc(C(=O)N(CCCN(C)C)c2nc3cc(C)cc(C)c3s2)cc1,6.2,22.9*,33.8,5.8,-84.7
COc1ccc(CC(C)N2CCN(Cc3ccccc3)CC2)cc1OC (stereo unspecified),-4.3,7.9,38.1*,-5.7,-70.3
CCOC(=O)/C(=C\c1cccnc1)C(=O)c1cc(C(C)=O)c(Nc2ccccc2)s1,6.5,29.6*,-20.6,-6.1,-5.4
SMILES,ZTA DNA inh,GPR7 antag,DNA FID counter,EBNA-1 inhibitor,NS3 helicase inh
CC1CCCC(NC(=O)COC(=O)c2cc(S(=O)(=O)N3CCCCC3)ccc2N2CCOCC2)C1C (stereo unspecified),4.8,2.2,-27.1,10.9,2.8
C#CCOCCOCCOCCNc1nc(N2CCN(C(=O)[C@H](Cc3ccc(O)cc3)n3cc([C@@H](N)CC(C)C)nn3)CC2)nc(N2CCN(C(=O)[C@H](Cc3cc4ccccc4[nH]3)n3cc([C@@H](N)CC(C)C)nn3)CC2)n1,-8.7,4.1,37.0*,-0.2,-74.2
O=S(=O)(c1ccccc1)N1CCC(O)(CSc2ccc(F)cc2)CC1,-21.5,17.9*,-6.4,-5.6,-5.5
COc1ccc(OC)c(N(CC(=O)N2CCC(C)CC2)S(=O)(=O)c2ccc(OC)c(OC)c2)c1,4.6,-10.2,-36.8,-5.2,2.9
O=C(O)c1ccc(N/N=C/C=C/c2ccccc2[N+](=O)[O-])cc1,5.7,19.1*,-9.8,-2.5,6.0
Cc1ccc(S(=O)(=O)NCc2ccccc2)cc1C(=O)NC1CCC(C)CC1 (stereo unspecified),15.9,-20.4,-30.5,4.2,1.5
CCCCCOc1ccc(Br)cc1/C(C)=N/NC1=NCCN1,12.8,18.1*,15.6,6.6,-38.8
Cc1cc(C)c(/C([O-])=C(/C(=S)Nc2ccc(SC(F)F)cc2)[n+]2ccccc2)cc1C,-0.2,-12.5,-8.7,-5.9,-16.3
Cc1nc(-c2ccc3c(c2)CCC(=O)N3)cs1,-15.8,-14.8,-2.7,-8.1,1.2
COc1ccc(NC(=O)CN(C2CCCCC2)S(C)(=O)=O)cc1OC,11.4,7.0,-5.4,9.5,-13.6
CC(C)Cn1c(N)c(C(=O)COC(=O)C2=COCCO2)c(=O)n(C)c1=O,-3.8,18.5*,-13.3,-2.5,-0.2
Cc1ccc(C#CC[N+]2(CC#Cc3ccc(C)cc3)CCCCC2)cc1,7.8,19.5*,9.4,7.5,-61.0
CC(C)(C)OC(=O)N1CCC(c2c(C(=O)NCC3CCN(C4CCCC4)C3)cnn2-c2cccc(Cl)c2)CC1 (stereo unspecified),-10.3,7.3,23.2,-5.1,-37.0
COC(=O)c1ccccc1C(=O)N(Cc1cccnc1)CC1CCCN(C2CCCCC2)C1 (stereo unspecified),-21.2,3.8,7.2,-6.2,-1.7
Clc1ccc2nc(N3CCNCC3)nc(-c3ccccc3)c2c1,1.1,21.9,44.1*,-18.3,-50.4
CCOC(=O)c1c(C)[nH]c(C(=O)OCC(=O)NC2(C#N)CCCCC2)c1C,2.4,nt,nt,3.9,nt
CCOC(=O)Cn1c(=N)n(CCOc2ccc3ccccc3c2)c2ccccc21,-5.3,20.8*,10.0,2.8,-27.8
CCN(Cc1ccc(OC)c(F)c1)C(=O)/C=C/c1ccc(S(=O)(=O)N2CCOCC2)cc1,-9.6,nt,nt,nt,nt
CC1(C)CC(N2CCC(=O)N(C3CC(C)(C)NC(C)(C)C3)C2)CC(C)(C)N1,25.0,-0.6,37.3*,6.5,6.3
O=C(Nc1ccc2nc(-c3ccco3)c(-c3ccco3)nc2c1)NC1CC1,nt,-1.5,-5.6,nt,47.4*
COc1ccc(-n2c(C)cc(/C=C3\SC(=S)NC3=O)c2C)cc1,7.4,0.4,8.2,4.5,13.5
CC(=O)c1cccc(NC(=O)CCn2c(=S)oc3ccccc32)c1,7.6,9.2,-3.5,14.1,-3.6
CCCSc1nnc(-c2cccc(S(=O)(=O)N(C)C)c2)n1-c1cc(OC)ccc1OC,3.6,19.8*,-37.0,2.4,-4.8
Cc1ccc(C(C)C)cc1S(=O)(=O)Nc1cccnc1,0.5,-0.4,-11.9,5.4,-2.4
CCN(C(=O)COc1cc(=O)n(CC)c2ccccc12)c1cc(Cl)ccc1OC,5.5,20.4*,-33.5,-5.1,-1.2
